Measurements reported in publication PMC4656071 (Biochemical pharmacology, 2015).

What was measured:
[1] = molecular target: T1, Human sEH (Homo sapiens, UniProt P34913); assay: sEH activity assay; type: biochemical; conditions: fluorescent assay for sEH inhibition, from Table 3 (human and mouse sEH)
T1 sequence (P34913 1-555): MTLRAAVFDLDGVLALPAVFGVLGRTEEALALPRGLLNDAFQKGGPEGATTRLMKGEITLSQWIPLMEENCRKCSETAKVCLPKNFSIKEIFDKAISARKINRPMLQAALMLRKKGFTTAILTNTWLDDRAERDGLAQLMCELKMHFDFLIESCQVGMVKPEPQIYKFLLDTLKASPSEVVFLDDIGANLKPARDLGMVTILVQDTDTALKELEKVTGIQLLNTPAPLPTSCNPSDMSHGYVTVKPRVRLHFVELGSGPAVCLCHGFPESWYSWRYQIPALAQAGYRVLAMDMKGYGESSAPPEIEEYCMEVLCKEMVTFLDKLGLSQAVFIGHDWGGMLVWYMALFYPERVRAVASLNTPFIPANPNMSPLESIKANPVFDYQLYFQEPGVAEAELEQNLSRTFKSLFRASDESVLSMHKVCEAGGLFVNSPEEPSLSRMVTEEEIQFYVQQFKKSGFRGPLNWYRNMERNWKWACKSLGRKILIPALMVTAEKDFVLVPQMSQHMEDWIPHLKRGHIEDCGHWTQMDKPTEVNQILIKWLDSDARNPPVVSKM

[2] = Blood level-time course of AEPU and its metabolites after oral dosing in mice; type: in vivo, male swiss webster mice
[3] = In vivo metabolism study of AEPU, rat urine by LC-MS; set-up: species or system rat (Sprague Dawley); conditions: rats, oral 10 mg/kg AEPU, urine 24 h after treatment
[4] = tested on: sEH; conditions: cited from earlier work
[5] = 5 mg/kg for mouse and rat, 0.3 mg/kg for dog; cited from earlier work
[6] = type: in vitro ADME, rat, human; conditions: incubated in vitro without NADPH
[7] = tested on: CYP2D6; assay: Recombinant human CYPs incubation, CYP2D6; type: in vitro ADME; conditions: 1 μM AEPU, 20 pmol/ml CYP, 30 min
How it was run: (§1)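 Recombinant human CYPs (20 pmol/ml) with 1 μM test compound in 100 mM sodium phosphate pH 7.4, preincubated 5 min at 37 °C. NADPH-generating system added; incubated 0 and 30 min. Stopped with 200 nM internal standard in methanol; LC-MS/MS. Metabolites compared as response-area ratio to internal standard.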

[8] = animal models; cited from earlier work
[9] = tested on: CYP 3A4; type: in vitro ADME, human; conditions: 10 uM ketoconazole, 30 min, 37°C
[10] = tested on: CYP3A4; assay: Recombinant human CYPs incubation, CYP3A4; type: in vitro ADME; conditions: 1 μM AEPU, 20 pmol/ml CYP, 30 min
How it was run: as §1

## CCOCCOCCOCCCCCNC(=O)NC12CC3CC(CC(O)(C3)C1)C2 [M2]
[1]
  potency lower compared to AEPU: 30–100 fold

## O=C(O)CCNC(=O)NC12CC3CC(CC(C3)C1)C2 [M15, 3-(3-adamantyl-ureido)-propanoic acid]
[2]; oral 10 mg/kg AEPU, mouse whole blood, 6 hours
  blood level 6 hours post administration: under the detection limitation
[3]
  occurrence in rat urine: major metabolite

## O=C(O)CCCNC(=O)NC12CC3CC(CC(C3)C1)C2 [4-(3-adamantan-1-yl-ureido)butanoic acid]
[4]
  inhibitory potency on sEH (in words): very weak

## CCOCCOCCOCCCCCNC(=O)NC12CC3CC(CC(C3)C1)C2 [AEPU, 1-adamantan-1-yl-3-(5-(2-(2-ethoxyethoxy)ethoxy)pentyl)urea]
[5]
  area under curve after oral administration, comparison of species: largest area under curve for dog, and then rat, while under detection limitation for mouse
[6]
  metabolite formation in vitro without NADPH: failed to generate metabolites
[7]
  role of CYP2D6 in the in vitro metabolism of AEPU: minor enzyme
[8]
  blood level of AEPU through the whole time course: undetectable
[9]
  metabolism of AEPU in human liver S9 fraction with ketoconazole: ceased
[10]
  role of CYP3A4 in the in vitro metabolism of AEPU: major enzyme
[2]; oral 10 mg/kg, multiple metabolites observed after 30 minutes
  metabolism in vivo (in words): metabolized rapidly
